Screening results: PubChem BioAssay, several laboratories
Hits are enriched below; roughly 4.9% of the tested compounds scored in any of these assays.
STAT1 blocker: reduces IFN-gamma driven STAT1 reporter signal; NIH 3T3 STAT1-luciferase reporter, luminescence; inhibition, % at 5.5 µM; 200,000 tested, 0.35% active; AID 920;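 active means inhibition above a set limit, the mean inhibition across all tested compounds plus 3 SD, cut at about 34% in these data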;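 further: 0% = IFN-gamma with DMSO and 100% = IFN-gamma with 300 µM nifuroxazide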
APP 5'UTR act: APP 5'UTR luciferase reporter activation | 190,000 tested, 1% active | SH-SY5Y APP 5'UTR luciferase reporter, luminescence; zero percent = DMSO vehicle wells | AID 1276 | activation, % at 2 µM;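 active means activation above a set limit, based on mean plus 3 SD of controls, cut at about 140% in these data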
STAT1 activator: activators of IFN-gamma induced STAT1 signaling; activation (% of control), % at 5.5 µM; 200,000 tested, 2.6% active; AID 932; NIH 3T3 STAT1-luciferase reporter, luminescence; 100% = IFN-gamma alone, no compound;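 active means activation above the screen-wide mean activation plus 3 SD, cut at about 130% in these data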;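 further: raw ratio to IFN-gamma control signal so 100% means no change and 0% no light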
NF-kB expr up: NF-kB expression increase, human neuronal cells. NF-kB reporter expression; hits give high values. fold change at 12.5 µM. 190,000 tested, 1.6% active. AID 1239; in the data active means fold change above about 3.3
STAT3 act: STAT3 signaling activation; U3A cells, IL-6 STAT3-luciferase reporter, luminescence; 100% = signal with IL-6 EC80 alone; activation (% of control), % at 5.6 µM; 190,000 tested, 0.91% active;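 active means activation above the screen-wide mean of compound activation plus 3 SD, cut at about 130% in these data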;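 further: 0% = background luminescence of wells with medium and substrate only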
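Test system: STAT3-luciferase reporter U3A cells; Detection: reporter luminescence signal; Times: 1 h compound pre-exposure, 6 h IL-6 stimulation, 37 °C; Benchmarks: IL-6-only high control; Also added: IL-6 stimulus at 33 ng/mL final.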
STAT3 inh: reduces IL-6 driven STAT3 reporter signal; U3A cells, IL-6 STAT3-luciferase reporter, luminescence; host cell line lacks STAT1; inhibition, % at 5.5 µM; 190,000 tested, 0.89% active; AID 862;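 active means inhibition above the mean inhibition across all screened compounds plus 3 SD, cut at about 44% in these data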;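 further: 0% = DMSO only wells and 100% = 100 µM nifuroxazide control wells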
Active calls of the source: *; / = no result shown.

SMILES	STAT1 blocker	APP 5'UTR act	STAT1 activator	NF-kB expr up	STAT3 act	STAT3 inh
CC(C)CNC(=S)Nc1ccc(Oc2ccccc2)cc1	-7	-4	106	1.1	96	6
Cc1cccc(N/C=C/C(=O)c2cccs2)c1C	-31	212*	128	4.1*	77	26
COc1cccc(-c2nc(NC(C)C)c3ccccc3n2)c1O	2	4	98	0.36	134*	-34
CC1CCN(c2nc3ccc(C(=O)N4CCN(Cc5ccccc5)CC4)cc3s2)CC1	-33	59	130*	1.4	98	11
CCCC(C)C(=O)OCC(=O)NCc1ccc(OC)c(OC)c1 (configuration not stated)	11	-3	91	1	100	4
CCc1ccc(NC(=O)c2cnn3ccccc23)cc1	78*	135	30	4*	22	98*
Cc1ccnc(N/N=C/c2ccccc2)n1	-50	83	145*	2.5	96	0
O=C(/C=C/c1ccccc1Cl)Nc1cccc(S(=O)(=O)NC2=NCCCCC2)c1	-8	44	108	0.91	99	5
C=CCc1ccc(OCCOCCN(C)C)c(OC)c1	3	1	96	1	114	-15
CCOc1ccc(N(C(=O)c2cc3ccccc3oc2=O)C2C=CS(=O)(=O)C2)cc1 (configuration not stated)	24	33	78	1.5	93	16
COc1ccccc1OCC(=O)Nc1ccccn1	-29	125	129*	1.1	92	16
Cc1cccc(/C=C(\C(=O)C(=O)O)c2ccc3ccccc3n2)c1	-53	25	148*	1	124	-20
Cc1ccc(-c2nn(-c3ccccc3)cc2CO)o1	-50	98	148*	3.8*	96	7
Cc1cc2oc(=O)cc(CN3CCC(C)CC3)c2cc1Cl	0	1	100	1.8	102	2
O=c1cc(-c2ccccc2)n(S(=O)(=O)c2ccc3ccccc3c2)o1	3	11	97	/	97	5
Cc1nn(-c2cccc(Cl)c2)nc1C(=O)O	-7	-3	107	1.5	94	8
Brc1ccc(-c2csc(N3CCc4ccccc4C3)n2)cc1	-1	4	101	1.1	108	-4
CC1(NC(=O)NCc2ccco2)CCS(=O)(=O)C1 (configuration not stated)	-2	-2	102	1.1	90	12
COc1cc(C(=O)N=c2sc3ccccc3n2C)cc(OC)c1OC	-11	19	109	1	88	20
CC(OC(=O)CCc1nc2ccccc2c(=O)[nH]1)C(=O)c1ccc(C(C)(C)C)cc1 (configuration not stated)	-9	20	108	5.8*	98	3
O=C(Nc1ccccc1Cl)c1ccc(Cl)cc1Cl	-24	12	120	2.2	86	21
O=C(NC(=S)Nc1cc(-c2nc3ccccc3[nH]2)ccc1Cl)c1ccc2c(c1)OCO2	-49	-7	144*	2.2	113	-9
CC(C)c1cc(C(=O)Nc2cccc(Cl)c2)no1	-26	187*	124	11*	74	39
CC(=O)Nc1ccc2nc(SCC(=O)Nc3ccc(N4CCOCC4)c(Cl)c3)sc2c1	-29	35	126	1.6	102	5
Cc1nc(-c2ccccc2)sc1-c1ccnn1C	-46	141*	141*	6.4*	89	16
SMILES	STAT1 blocker	APP 5'UTR act	STAT1 activator	NF-kB expr up	STAT3 act	STAT3 inh
Cc1ccc(-c2nnc(CSc3nc4cc5c(cc4cc3C)OCO5)o2)cc1	-2	15	102	4*	101	2
Cc1ccccc1-c1cc(-c2ccccc2O)n[nH]1	1	158*	99	7.7*	126	-28
COc1ccc(-c2csc(NC(=O)COC(=O)C3=COCCO3)n2)cc1	-31	45	130*	1.2	99	2
COc1ccc(C(=O)N=c2sc3c(C)ccc(OC)c3n2C)cc1	-46	80	142*	3.1	106	2
N/C(=N\OC(=O)c1ccc(Cl)cc1Cl)c1ccccc1	-9	174*	108	2.5	72	42
Nc1nc(Nc2ccc(Cl)cc2)nc2ccccc12	24	115	78	6*	50	62*
C(=C\c1nnc(-c2cccs2)o1)/c1ccccc1	-48	117	143*	5*	94	13
Cc1cc(N)n(-c2ccc(S(N)(=O)=O)cc2[N+](=O)[O-])n1	-13	-23	109	1.1	100	1
COc1ccc2[nH]c(-c3ccc(C)cc3)cc(=O)c2c1	-27	109	124	4.2*	65	40
Cc1nn(-c2ccccc2)c2sc(C(=O)O)cc12	0	21	101	1.1	102	4
CCOC(=O)c1sc(=NC(=O)c2ccc(Cl)s2)n(C)c1C	-54	146*	151*	1.5	137*	-47
COc1ccc(C(=O)C(OC(=O)c2ccccc2Cl)c2ccccc2)cc1 (configuration not stated)	-44	26	140*	1.5	118	-28
c1ccc(-n2ncc3c(N4CCCCC4)ncnc32)cc1	66*	115	40	2	25	96*
CC(=O)c1c(C)[nH]c(C(=O)Nc2cc(C)cc(C)c2)c1C	-4	-11	104	1.4	85	22
Cc1ccc(-c2cccc(NC(=O)C3C4C=CC(C4)C3C(=O)O)c2)o1 (configuration not stated)	-8	15	107	0.62	93	15
CN1CCN(C(=O)c2ccc3c(=O)n4c(nc3c2)CCCCC4)CC1	-4	-6	104	1.1	106	-4
N#C/C(=C\c1ccc([N+](=O)[O-])o1)C(=O)Nc1ccc(F)cc1	14	-43	87	1.4	92	11
c1ccc(OCc2nc(-c3cccs3)no2)cc1	-55	48	145*	3.1	108	-10
COc1ccc(NC(=S)Nc2ncccc2C)cc1OC	-36	39	131*	1.9	86	22
O=C(CSc1nnc2ccc(-c3ccc(F)cc3)nn12)N1CCCC1	5	-9	94	0.97	90	21
Cc1ccc2nc(-c3ccc(SCC(=O)Nc4nc(C)cs4)nc3)[nH]c2c1	-52	149*	146*	1.6	111	-16
CN1CCN(C(=O)C(N)Cc2ccccc2)CC1 (configuration not stated)	-8	-5	106	1.3	108	-8
CCSc1ccccc1C(=O)N=C1NC(=O)CC2C(=O)NCCN12 (configuration not stated)	4	10	95	1.7	107	-7
CCn1nc(C)c(/C=N/NC(=O)c2ccoc2C)c1C	-43	110	140*	1.2	96	8
CCOC(=O)C(C)Sc1ncnc2c1nnn2-c1ccc(F)cc1 (configuration not stated)	-35	10	132*	1.8	93	9
CCn1c(-c2ccc(N)cc2)nc2ccccc21	-15	-1	114	1.1	106	2
